Measured values from ChEMBL document CHEMBL2417460, “Synthesis and biological evaluation of berberine-thiophenyl hybrids as multi-functional agents: Inhibition of acetylcholinesterase, butyrylcholinesterase, and Aβ aggregation and antioxidant activity” (Bioorg Med Chem, 2013).
Calls of active or inactive are those of the source. No cut-off for these calls is given here.

How the values were obtained:
[1] = Antioxidant activity assessed as ratio of umol of trolox equivalent to umol of compound after 10 mins by oxygen radical absorbance capacity-fluorescein assay; format: functional
Procedure, shortened: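 Fluorescein 300 nM final was preincubated with antioxidant for 10 min at 37 °C, then AAPH was added to 12 mM final. Fluorescence (ex 485/em 535 nm) was read every 60 s for 4 h. Samples were run at […] against a Trolox calibration and an FL+AAPH blank in phosphate buffer. Results are expressed as Trolox equivalents, with mixtures in triplicate and ≥3 independent runs.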

[2] = molecular target: T1, Acetylcholinesterase (Electrophorus electricus, UniProt O42275); assay: Inhibition of electric eel AChE using acetylthiocholine chloride as substrate preincubated for 15 mins prior to substrate addition by Ellman's method
T1 sequence (O42275 whole entry): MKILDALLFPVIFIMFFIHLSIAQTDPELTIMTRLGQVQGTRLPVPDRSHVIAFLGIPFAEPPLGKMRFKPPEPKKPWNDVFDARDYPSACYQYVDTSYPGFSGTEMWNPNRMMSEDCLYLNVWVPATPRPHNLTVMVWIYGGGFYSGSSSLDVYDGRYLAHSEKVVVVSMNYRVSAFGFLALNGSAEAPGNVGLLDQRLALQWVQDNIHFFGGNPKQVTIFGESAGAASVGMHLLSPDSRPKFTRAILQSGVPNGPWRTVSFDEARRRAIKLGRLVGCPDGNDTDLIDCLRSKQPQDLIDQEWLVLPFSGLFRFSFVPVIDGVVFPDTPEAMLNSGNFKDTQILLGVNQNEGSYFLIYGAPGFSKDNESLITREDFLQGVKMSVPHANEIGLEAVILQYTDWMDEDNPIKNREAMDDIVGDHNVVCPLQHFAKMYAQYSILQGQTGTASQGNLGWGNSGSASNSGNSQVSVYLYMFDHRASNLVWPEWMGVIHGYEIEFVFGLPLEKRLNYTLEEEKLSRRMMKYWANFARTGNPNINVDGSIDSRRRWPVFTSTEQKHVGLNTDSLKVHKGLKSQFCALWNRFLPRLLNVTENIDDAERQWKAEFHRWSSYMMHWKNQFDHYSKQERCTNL

[3] = molecular target: Amyloid-beta precursor protein (Homo sapiens) (UniProt P05067); assay: Inhibition of amyloid beta (1-42) (unknown origin) aggregation at 20 uM after 48 hrs by thioflavin-T based fluorimetric assay relative to control
Chain of Amyloid-beta precursor protein (Homo sapiens) (P05067 whole entry): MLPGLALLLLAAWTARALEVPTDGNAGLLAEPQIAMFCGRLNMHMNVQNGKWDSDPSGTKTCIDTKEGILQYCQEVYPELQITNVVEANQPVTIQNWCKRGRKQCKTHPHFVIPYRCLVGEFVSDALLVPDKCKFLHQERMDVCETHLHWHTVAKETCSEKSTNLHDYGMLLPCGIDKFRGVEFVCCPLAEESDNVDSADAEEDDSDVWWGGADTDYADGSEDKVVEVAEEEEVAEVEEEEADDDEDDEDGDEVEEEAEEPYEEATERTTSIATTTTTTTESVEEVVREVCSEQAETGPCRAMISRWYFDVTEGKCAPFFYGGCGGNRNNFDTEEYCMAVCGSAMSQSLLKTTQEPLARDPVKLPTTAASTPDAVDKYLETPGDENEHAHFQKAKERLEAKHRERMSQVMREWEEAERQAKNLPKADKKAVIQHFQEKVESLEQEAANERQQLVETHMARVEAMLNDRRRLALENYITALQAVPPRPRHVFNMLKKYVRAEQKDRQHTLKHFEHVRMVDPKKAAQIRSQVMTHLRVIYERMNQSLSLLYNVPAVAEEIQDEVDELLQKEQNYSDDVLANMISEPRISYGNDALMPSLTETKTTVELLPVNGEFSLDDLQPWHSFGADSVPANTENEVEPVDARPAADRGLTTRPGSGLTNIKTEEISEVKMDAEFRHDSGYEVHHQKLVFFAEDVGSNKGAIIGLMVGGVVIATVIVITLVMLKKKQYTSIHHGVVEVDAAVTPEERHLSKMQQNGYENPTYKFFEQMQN
Procedure, shortened: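 HFIP-pretreated Aβ1–42 was resolubilised in 50 mM phosphate buffer, pH 7.4, and incubated at 37 °C for 48 h (50 μM final peptide) with or without compound at 20 μM. Samples were diluted into 50 mM glycine–NaOH, pH 8.0, containing thioflavin T and scanned for 300 s (ex 450/em 485 nm). Plateau values were averaged after subtracting ThT background.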

[4] = molecular target: T1, Acetylcholinesterase; assay: Mixed-type inhibition of electric eel AChE using acetylthiocholine chloride as substrate by Lineweaver-Burk plot analysis
Procedure, shortened: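 Electric eel AChE was pre-incubated with inhibitor at 37 °C for 15 min in 0.1 M phosphate buffer, pH 8.0, with DTNB, then substrate was added. Absorbance at 412 nm was followed at 60 s intervals at 37 °C. Reciprocal plots of initial velocity versus substrate concentration defined the inhibition type.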

[5] = Antioxidant activity assessed as H2O2 scavenging activity measured as compound remaining at 100 uM after 72 hrs by LC/MS analysis; format: functional
[6] = Antioxidant activity assessed as H2O2 scavenging activity at 100 uM after 72 hrs by spectrophotometric analysis; format: functional
Procedure, shortened: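 Compound solution was added to H2O2 (0.1 mM) in 0.1 M phosphate buffer, pH 7.4, and incubated for 72 h at 37 °C. Phenol red (0.2 mg/mL) plus horseradish peroxidase (0.4 mg/mL) was added; after 15 min, 1 M NaOH was added and absorbance read at 610 nm. Percent H2O2 reduction = (A_H2O2 − A_sample)/A_H2O2 × 100, with the control holding acetone and no compound.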

## COc1ccc2cc3[n+](cc2c1OCCCCCCSc1ccccc1)CCc1cc2c(cc1-3)OCO2
[1]
  Activity: 0.77 equiv
[2]
  IC50: 0.972 µM

## COc1ccc2cc3[n+](cc2c1OCCSc1cccc(C)c1)CCc1cc2c(cc1-3)OCO2
[3]
  inhibition: 72.3%
[1]
  Activity: 1.32 equiv
[2]
  IC50: 0.207 µM

## COc1ccc2cc3[n+](cc2c1OCCCCSc1ccccc1)CCc1cc2c(cc1-3)OCO2
[3]
  inhibition: 69.1%
[1]
  Activity: 0.95 equiv
[2]
  IC50: 0.192 µM

## COc1ccccc1SCCOc1c(OC)ccc2cc3[n+](cc12)CCc1cc2c(cc1-3)OCO2
[3]
  inhibition: 76.8%
[1]
  Activity: 1.94 equiv
[2]
  IC50: 0.151 µM

## Oc1ccc(/C=C/c2cc(O)cc(O)c2)cc1
[3]
  inhibition: 61.1%

## COc1ccc2cc3[n+](cc2c1OC)CCc1cc2c(cc1-3)OCO2
[3]
  inhibition: 35.5%
[1]
  Activity: 0.4 equiv

## COc1ccc2cc3[n+](cc2c1OCCSc1ccc(C)cc1)CCc1cc2c(cc1-3)OCO2
[3]
  inhibition: 70%
[1]
  Activity: 1.86 equiv
[2]
  IC50: 0.299 µM

## COc1ccc2cc3[n+](cc2c1OCCCSc1ccccc1)CCc1cc2c(cc1-3)OCO2
[3]
  inhibition: 70.6%
[1]
  Activity: 0.94 equiv
[2]
  IC50: 0.257 µM

## COc1ccc2cc3[n+](cc2c1OCCSc1cccc(Cl)c1)CCc1cc2c(cc1-3)OCO2
[1]
  Activity: 0.47 equiv
[2]
  IC50: 0.233 µM

## COc1ccc2cc3[n+](cc2c1OCCCCCSc1ccccc1)CCc1cc2c(cc1-3)OCO2
[1]
  Activity: 0.89 equiv
[2]
  IC50: 0.543 µM

## COc1ccc2cc3[n+](cc2c1OCCSc1ccccc1C)CCc1cc2c(cc1-3)OCO2
[3]
  inhibition: 73.4%
[1]
  Activity: 1.11 equiv
[4]
  Ki: 0.071 µM
[2]
  IC50: 0.077 µM
[5]
  Activity: Active
[6]
  Activity: Active

## COc1ccc2cc3[n+](cc2c1OCCSc1ccccc1Cl)CCc1cc2c(cc1-3)OCO2
[3]
  inhibition: 65.1%
[1]
  Activity: 0.75 equiv
[4]
  Ki: 0.018 µM
[2]
  IC50: 0.042 µM

## COc1ccc2cc3[n+](cc2c1OCCSc1ccc(Cl)cc1)CCc1cc2c(cc1-3)OCO2
[1]
  Activity: 0.82 equiv
[2]
  IC50: 0.484 µM

## COc1ccc2cc3[n+](cc2c1OCCSc1ccccc1F)CCc1cc2c(cc1-3)OCO2
[3]
  inhibition: 73.3%
[1]
  Activity: 1.15 equiv
[2]
  IC50: 0.087 µM

## COc1ccc2cc3[n+](cc2c1OCCSc1ccccc1)CCc1cc2c(cc1-3)OCO2
[3]
  inhibition: 70.4%
[1]
  Activity: 0.89 equiv
[2]
  IC50: 0.177 µM

## CCc1ccccc1SCCOc1c(OC)ccc2cc3[n+](cc12)CCc1cc2c(cc1-3)OCO2
[3]
  inhibition: 74.8%
[1]
  Activity: 1.01 equiv
[2]
  IC50: 0.083 µM
